Measurements from ChEMBL document CHEMBL3351826, “Synthesis of pyrazolo[4,3-e][1,2,4]triazine sulfonamides, novel Sildenafil analogs with tyrosinase inhibitory activity” (Bioorg Med Chem, 2014).
In brackets after ≈: the same amount, converted by molar mass. Activity calls are given as the source filed them. No cut-off for these calls is given here.

Experiments:
[1] = Inhibition of Leptosphaeria sacchari tyrosinase using L-DOPA as substrate incubated for 10 mins prior to substrate addition […] by spectrophotometry
Leptosphaeria sacchari [2] = assay: Inhibition of Leptosphaeria sacchari tyrosinase using L-DOPA as substrate assessed as remaining activity at 0.3 mg/ml incubated for 10 mins prior to substrate addition […] by spectrophotometry
Oryctolagus cuniculus = organism: Oryctolagus cuniculus; assay: Inhibition of rabbit platelet PDE5A using [3H]cGMP as substrate at 1 uM after 30 mins by scintillation proximity assay
Method in brief: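 PDE5A isolated from rabbit platelets; tritium scintillation proximity assay in 50 mM Tris-HCl pH 7.5 with 8.3 mM MgCl2 and 1.7 mM EGTA. Compounds tested at 1 µM from DMSO stock, final DMSO <1%. Enzyme limited to ≤15% substrate hydrolysis. Duplicates. % inhibition = [1 − (CPM sample − blank)/(CPM water control − blank)] × 100.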

Leptosphaeria sacchari [3] = assay: Inhibition of Leptosphaeria sacchari tyrosinase using L-DOPA as substrate at 0.3 mg/ml incubated for 10 mins prior to substrate addition […] by spectrophotometry
Leptosphaeria sacchari [4] = assay: Inhibition of Leptosphaeria sacchari tyrosinase using L-DOPA as substrate at 1 mM incubated for 10 mins prior to substrate addition […] by spectrophotometry
Leptosphaeria sacchari [5] = assay: Inhibition of Leptosphaeria sacchari tyrosinase using L-DOPA as substrate at 0.1 mM incubated for 10 mins prior to substrate addition […] by spectrophotometry

SMILES	IC50 [1] [mg/mL]	Activity (Leptosphaeria sacchari [2]) [%]	inhibition (Oryctolagus cuniculus) [%]	inhibition (Leptosphaeria sacchari [3]) [%]	inhibition (Leptosphaeria sacchari [4])	inhibition (Leptosphaeria sacchari [5]) [%]
CCOc1ccc(S(=O)(=O)NCCN)cc1-c1nnc2c(n1)c(C)nn2C	0.07 (≈ 179 µM)	3.7	0	96.3		
CCCc1nn(C)c2c(=O)[nH]c(-c3cc(S(=O)(=O)N4CCN(C)CC4)ccc3OCC)nc12			98.9			
CCOc1ccc(S(=O)(=O)N2CCCN(S(=O)(=O)c3ccc(OCC)c(-c4nnc5c(n4)c(C)nn5C)c3)CC2)cc1-c1nnc2c(n1)c(C)nn2C			26.7			
c1nnc2[nH]ncc2n1					Active	48
CCOc1ccc(S(=O)(=O)NCCO)cc1-c1nnc2c(n1)c(C)nn2C	0.1 (≈ 255 µM)	60.5		39.5		
CCOc1ccc(S(=O)(=O)NCCNS(=O)(=O)c2ccc(OCC)c(-c3nnc4c(n3)c(C)nn4C)c2)cc1-c1nnc2c(n1)c(C)nn2C	0.9 (≈ 1250 µM)	20.2	28.1	79.7		
CCOc1ccc(S(=O)(=O)N2CCN(S(=O)(=O)c3ccc(OCC)c(-c4nnc5c(n4)c(C)nn5C)c3)CC2)cc1-c1nnc2c(n1)c(C)nn2C			11.4			

Second part, led by results:

IC50 [1] [mg/mL]	Activity (Leptosphaeria sacchari [2]) [%]	inhibition (Oryctolagus cuniculus) [%]	inhibition (Leptosphaeria sacchari [3]) [%]	SMILES	inhibition (Leptosphaeria sacchari [4])	inhibition (Leptosphaeria sacchari [5]) [%]
0.15 (≈ 325 µM)	37.9	13.3	62.1	CCOc1ccc(S(=O)(=O)NCCN2CCOCC2)cc1-c1nnc2c(n1)c(C)nn2C		
0.11 (≈ 255 µM)	41.2	6	58.8	CCOc1ccc(S(=O)(=O)N2CCN(C)CC2)cc1-c1nnc2c(n1)c(C)nn2C		
0.1 (≈ 232 µM)	33.5	0.6	62.1	CCOc1ccc(S(=O)(=O)N2CCCNCC2)cc1-c1nnc2c(n1)c(C)nn2C		
0.08 (≈ 192 µM)	29.5	26.5	70.5	CCOc1ccc(S(=O)(=O)N2CCNCC2)cc1-c1nnc2c(n1)c(C)nn2C		
0.15 (≈ 358 µM)	48.6	0	51.4	CCOc1ccc(S(=O)(=O)N2CCOCC2)cc1-c1nnc2c(n1)c(C)nn2C		
0.09 (≈ 224 µM)	39.6	24.1	60.4	CCOc1ccc(S(=O)(=O)N2CCCC2)cc1-c1nnc2c(n1)c(C)nn2C		
0.12 (≈ 297 µM)	31.7	16.4	68.3	CCOc1ccc(S(=O)(=O)N(CC)CC)cc1-c1nnc2c(n1)c(C)nn2C		
0.12 (≈ 261 µM)	42.9	5.8	57.1	CCCc1nn(C)c2nnc(-c3cc(S(=O)(=O)N4CCN(C)CC4)ccc3OCC)nc12		
0.12 (≈ 288 µM)	40.2	29.5	59.8	CCOc1ccc(S(=O)(=O)N2CCCCC2)cc1-c1nnc2c(n1)c(C)nn2C		
0.14 (≈ 324 µM)	45.2	0	54.8	CCOc1ccc(S(=O)(=O)N2CCN(C)CC2)cc1-c1nnc2nn(C)c(C)c2n1		
